In ChEMBL document CHEMBL4017530, “Mind the Metal: A Fragment Library-Derived Zinc Impurity Binds the E2 Ubiquitin-Conjugating Enzyme Ube2T and Induces Structural Rearrangements” (J Med Chem, 2017):
Numbering of substitutions follows the chain as printed. pKd: −log10 of the molar value. The source made the active and inactive calls. The rule behind the calls is not given here.

Key:
[1] = test system: T1, Ubiquitin-conjugating enzyme E2 T (Homo sapiens), Q9NPD8 [C86K,K91R,K95R]; assay: (§1) Binding affinity to N-terminally 6xHis-Smt3 tagged FANCL RING fused human Ube2T C86K/K91R/K95R mutant expressed in Escherichia coli by ITC method
T1 sequence (whole entry): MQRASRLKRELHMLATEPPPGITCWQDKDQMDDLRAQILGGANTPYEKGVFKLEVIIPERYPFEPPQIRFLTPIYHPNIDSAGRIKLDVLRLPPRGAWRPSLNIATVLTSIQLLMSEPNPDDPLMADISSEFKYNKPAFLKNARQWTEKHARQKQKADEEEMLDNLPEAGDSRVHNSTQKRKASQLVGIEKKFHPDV
How it was run: (§2)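 Titrations at 25 °C with stirring at 750 rpm in 100 mM Tris pH 8.0, 100 mM NaCl, 0.5 mM TCEP. Protein at approximately 50 μM. Titrant-into-buffer control used to correct for heat of dilution. Each titration repeated at least twice.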

[2] = test system: T1, Ubiquitin-conjugating enzyme E2 T (Homo sapiens), Q9NPD8 [C86K,K91R,K95R]; assay: Binding affinity to N-terminally 6xHis-Smt3 tagged human Ube2T C86K/K91R/K95R mutant expressed in Escherichia coli by DSF method
How it was run: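 Compound ranged from 5 μM to 5 mM. Samples heated from 25 to 95 °C at 1 °C/min with fluorescence read at each step. Melting temperature shift was the read-out.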

[3] = biological target: T2, Ubiquitin-conjugating enzyme E2 T (Homo sapiens, UniProt Q9NPD8, C86K/K91R/K95R); assay: Binding affinity to N-terminally 6xHis-Smt3 tagged human Ube2T C86K/K91R/K95R mutant expressed in Escherichia coli by ITC method; how it was run: as §2
[4] = biological target: T2, Ubiquitin-conjugating enzyme E2 T; assay: as §1; how it was run: as §2
[5] = test system: T1, Ubiquitin-conjugating enzyme E2 T (Homo sapiens), Q9NPD8 [C86K,K91R,K95R]; assay: Binding affinity to N-terminally 6xHis-Smt3 tagged Ub fused human Ube2T C86K/K91R/K95R mutant expressed in Escherichia coli at 1.5 mM by ITC method; how it was run: as §2
[6] = test system: T1, Ubiquitin-conjugating enzyme E2 T (Homo sapiens), Q9NPD8 [C86K,K91R,K95R]; assay: Binding affinity to N-terminally 6xHis-Smt3 tagged human Ube2T C86K/K91R/K95R mutant expressed in Escherichia coli in presence of EDTA by ITC method
How it was run: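 ITC at 25 °C with stirring at 750 rpm, protein approx. 50 μM. Buffer was 100 mM Tris pH 8.0, 100 mM NaCl, 0.5 mM TCEP, plus 2 mM EDTA. Heat of dilution corrected by titrant-into-buffer control. Repeated at least twice.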

[7] = test system: T1, Ubiquitin-conjugating enzyme E2 T (Homo sapiens), Q9NPD8 [C86K,K91R,K95R]; assay: Binding affinity to biotin labeled Ube2T C86K/K91R/K95R mutant (unknown origin) assessed as association and dissociation response at 2 uM by biolayer interferometry analysis
How it was run: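 Bio-layer interferometry with compound at a lowest tested concentration of 2 μM. Association and dissociation responses were recorded.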

[8] = biological target: T3, Ubiquitin-conjugating enzyme E2 T (Homo sapiens) (UniProt Q9NPD8); assay: Binding affinity to human 15N-labelled C-terminal flexible tail lacking Ube2T (1 to 154 residues) (unknown origin) at 500 uM by NMR spectrocopy
T3 sequence (whole entry): T1 sequence (whole entry) with K86C, R91K, R95K
How it was run: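 [1H-15N]-HSQC spectra recorded on 50 μM 15N-Ube2T ΔC (residues 1-154) with compound added at 100, 300 and 500 μM. Read-out was weakening or loss of resonance peaks compared with the apo spectrum.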

[9] = biological target: T3, Ubiquitin-conjugating enzyme E2 T (Homo sapiens); assay: Reversible binding affinity to human 15N-labelled C-terminal flexible tail lacking Ube2T (1 to 154 residues) at 100 to 500 uM measured after overnight dialysis by NMR spectrocopy
How it was run: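 HSQC on 50 μM 15N-Ube2T ΔC with compound at 100, 300 and 500 μM. Compound was then removed by overnight dialysis in 50 mM potassium phosphate pH 6.8, 85 mM NaCl, 1 mM DTT. HSQC recorded again and compared with the apo peak positions.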

[10] = biological target: Ubiquitin-like modifier-activating enzyme 1 (Homo sapiens) (UniProt P22314); assay: Inhibition of recombinant human E1 charging with ubiquitin at 20 to 100 uM after 10 mins in presence of ATP by coomassie staining based SDS PAGE analysis
Ubiquitin-like modifier-activating enzyme 1 (Homo sapiens), sequence (P22314 whole entry, looked up): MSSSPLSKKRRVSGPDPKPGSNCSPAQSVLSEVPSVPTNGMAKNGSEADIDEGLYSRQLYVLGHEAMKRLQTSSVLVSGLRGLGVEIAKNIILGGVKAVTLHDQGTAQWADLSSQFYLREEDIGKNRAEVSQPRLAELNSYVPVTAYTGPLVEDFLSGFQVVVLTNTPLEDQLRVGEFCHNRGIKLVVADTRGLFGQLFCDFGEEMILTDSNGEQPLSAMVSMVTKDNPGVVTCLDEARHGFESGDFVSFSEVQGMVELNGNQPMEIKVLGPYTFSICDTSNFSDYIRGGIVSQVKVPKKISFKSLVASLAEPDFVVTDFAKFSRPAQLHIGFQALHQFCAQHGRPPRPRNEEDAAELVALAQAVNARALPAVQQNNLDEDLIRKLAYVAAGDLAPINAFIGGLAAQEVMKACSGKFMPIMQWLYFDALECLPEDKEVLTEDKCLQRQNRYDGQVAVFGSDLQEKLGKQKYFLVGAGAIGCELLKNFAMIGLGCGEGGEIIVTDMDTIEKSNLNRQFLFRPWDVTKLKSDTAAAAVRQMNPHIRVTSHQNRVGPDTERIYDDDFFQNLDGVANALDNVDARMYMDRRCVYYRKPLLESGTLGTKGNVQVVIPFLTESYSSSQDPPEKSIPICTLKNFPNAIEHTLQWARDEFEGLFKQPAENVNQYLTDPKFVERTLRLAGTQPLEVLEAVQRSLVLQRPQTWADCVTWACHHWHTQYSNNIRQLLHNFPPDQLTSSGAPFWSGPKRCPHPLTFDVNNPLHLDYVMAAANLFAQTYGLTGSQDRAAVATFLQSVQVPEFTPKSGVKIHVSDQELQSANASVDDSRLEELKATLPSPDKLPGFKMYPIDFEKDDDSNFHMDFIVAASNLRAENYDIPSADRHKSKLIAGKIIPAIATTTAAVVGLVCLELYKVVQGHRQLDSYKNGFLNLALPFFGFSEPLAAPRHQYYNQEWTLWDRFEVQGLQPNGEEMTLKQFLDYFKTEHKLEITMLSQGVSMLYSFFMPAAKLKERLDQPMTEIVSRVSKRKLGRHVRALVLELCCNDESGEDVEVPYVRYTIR

Compound | Activity [1] | Activity [2] | other results
CC1CCCN1c1ccc(C(=N)N)cn1 (stereo not drawn) | inactive | inactive | 
[Cl-].[Cl-].[Zn+2] [ZINC CHLORIDE] |  |  | pKd [3]: 4.80
Cc1cc(C)n(-c2ccc(C(=N)N)cn2)n1 |  | Dose-dependent effect | pKd [3]: 4.75; pKd [4]: 4.67; Activity [5]: inactive; Activity [6]: inactive; Activity [7]: Active; Activity [8]: Active; Activity [9]: Active; inhibition [10]: inactive
N=C(N)c1ccc(N2CCCCC2)nc1 | inactive | inactive | 
CC1CCN(c2ccc(C(=N)N)cn2)C1 (stereo not drawn) | inactive | inactive | 
N=C(N)c1ccc(N2CCCC2)nc1 |  | Dose-dependent effect | 
N=C(N)c1ccc(-n2cccn2)nc1 |  | Dose-dependent effect | 
